The subject of series [1] is Mus musculus. Kind of series: Toxicity in BALB/c nu/nu mouse xenografted with human DMS53 cells assessed as body weight change at 10 mg/kg, po administered for 3 times a week measured after 20 days. Conditions: in vivo, 480 h.
Series [2] relates to Mus musculus. Kind of series: Toxicity in BALB/c nu/nu mouse xenografted with human DMS53 cells assessed as change in RBC count at 10 mg/kg, po administered for 3 times a week measured after 20 days. The class given is organism-based, DMS-53. Further details: dose 10 mg/kg, route oral. Conditions: in vivo, 480 h. A general note: A xenograft is tissue or cells of one species grown in another, often human tumour cells in immunodeficient mice.

The subject of series [3] is Mus musculus. Kind of series: Cardiotoxicity in BALB/c nu/nu mouse xenografted with human DMS53 cells at 3 mg/kg, iv administered for 5 days a week measured after 21 days. The class given is toxicity, organism-based, DMS-53. Further details: dose 3 mg/kg, route intravenous. To be noted: in vivo, 504 h. The procedure, abridged: (§1)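 DMS-53 xenograft nude mice given agents iv by tail vein 5 days/week in 30% propylene glycol/saline for 21 days. At sacrifice, heart sections were stained with Gomori Trichrome to detect fibrosis. Spleen, kidney, liver, heart, lungs and brain were also stained with H&E and Perls' and examined by an independent veterinary pathologist.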

The test system of series [4] is Mus musculus. Nature of the series: Toxicity in BALB/c nu/nu mouse xenografted with human DMS53 cells assessed as change in brain histology at 6 mg/kg, iv administered for 5 days a week measured after 21 days by hematoxylin and eosin staining method. The class given is organism-based, DMS-53. Further details: dose 6 mg/kg, route intravenous. To be noted: in vivo, 504 h. The procedure, abridged:
(§2)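 DMS-53 xenografts in nude mice; dosing started at 100 mm3 tumor volume. Agents given iv via tail vein, 5 days/week for 21 days, vehicle 30% propylene glycol/saline, vehicle-treated controls. Mice sacrificed day 21. Body and organ weights and hematological indices recorded. Spleen, kidney, liver, heart, lungs and brain were stained with H&E, Perls' and Gomori Trichrome and read by an independent veterinary pathologist.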

Series [5] relates to Mus musculus. Nature of the series: Toxicity in BALB/c nu/nu mouse xenografted with human DMS53 cells assessed as hepatocellular necrosis at 3 mg/kg, iv administered for 5 days a week measured after 21 days by hematoxylin and eosin staining method. The class given is organism-based, DMS-53. Also noted: dose 3 mg/kg, route intravenous. To be noted: in vivo, 504 h. The procedure, abridged: (§3)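 Nude mice with DMS-53 xenografts dosed by tail-vein iv injection in 30% propylene glycol/saline, starting at 100 mm3 tumour volume, 5 days/week for 21 days. Spleen, kidney, liver, heart, lungs and brain were stained with H&E, Perls' (Fe loading) and Gomori Trichrome (fibrosis) by standard methods, and an independent veterinary pathologist examined them.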

Series [6] deals with Mus musculus. Nature of the series: Toxicity in BALB/c nu/nu mouse xenografted with human DMS53 cells assessed as change in RBC count at 6 mg/kg, iv administered for 5 days a week measured after 21 days. The class given is organism-based, DMS-53. Also noted: dose 6 mg/kg, route intravenous. To be noted: in vivo, 504 h.
Series [7] has as its system Mus musculus. Nature of the series: Toxicity in BALB/c nu/nu mouse xenografted with human DMS53 cells assessed as change in body weight at 3 mg/kg, iv administered for 5 days a week measured after 21 days. The class given is organism-based, DMS-53. Further details: dose 3 mg/kg, route intravenous. To be noted: in vivo, 504 h. The procedure, abridged:
as §2

The test system of series [8] is Mus musculus. Kind of series: Toxicity in BALB/c nu/nu mouse xenografted with human DMS53 cells assessed as change in lungs histology at 6 mg/kg, iv administered for 5 days a week measured after 21 days by hematoxylin and eosin staining method. Also noted: dose 6 mg/kg, route intravenous. The class given is organism-based, DMS-53. Conditions: in vivo, 504 h. The procedure, abridged:
as §2

The test system of series [9] is Mus musculus. Kind of series: Toxicity in BALB/c nu/nu mouse xenografted with human DMS53 cells assessed as change in RBC count at 7.5 mg/kg, po administered for 3 times a week measured after 20 days. Conditions: in vivo, 480 h. Further details: dose 7.5 mg/kg, route oral. The class given is organism-based, DMS-53.
Series [10] relates to Mus musculus. Kind of series: Toxicity in human DMS53 cells xenografted BALB/c nu/nu mouse assessed as change in organ weight at 6 mg/kg, iv administered for 5 days a week measured after 21 days. Further details: dose 6 mg/kg, route intravenous. The class given is organism-based, DMS-53. To be noted: in vivo, 504 h. The procedure, abridged:
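DMS-53 xenograft-bearing nude mice, treatment started at 100 mm3 tumour volume: iv tail-vein dosing in 30% propylene glycol/saline, 5 days/week for 21 days. Organs were weighed at sacrifice and compared with vehicle-control mice.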

In series [11] the test system is Mus musculus. Nature of the series: Toxicity in BALB/c nu/nu mouse xenografted with human DMS53 cells assessed as change in RBC count at 8 mg/kg, iv administered for 5 days a week measured after 21 days. The class given is organism-based, DMS-53. Also noted: dose 8 mg/kg, route intravenous. To be noted: in vivo, 504 h.
Series [12] has as its system Mus musculus. Nature of the series: Toxicity in BALB/c nu/nu mouse xenografted with human DMS53 cells assessed as change in reticulocyte count at 4 mg/kg, iv administered for 5 days a week measured after 21 days. The class given is organism-based, DMS-53. Further details: dose 4 mg/kg, route intravenous. To be noted: in vivo, 504 h. The procedure, abridged: (§4)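 Nude mice carrying DMS-53 xenografts (treatment from 100 mm3) received iv tail-vein doses in 30% propylene glycol/saline, 5 days/week for 21 days. Hematological indices (RBC, hemoglobin, hematocrit, reticulocytes, WBC, platelets) were then compared with vehicle controls.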

Series [13] has as its system Mus musculus. Kind of series: Toxicity in BALB/c nu/nu mouse xenografted with human DMS53 cells assessed as change in platelet count at 8 mg/kg, iv administered for 5 days a week measured after 21 days. The class given is organism-based, DMS-53. Also noted: dose 8 mg/kg, route intravenous. Conditions: in vivo, 504 h. The procedure, abridged:
as §4

Series [14] concerns Mus musculus. Kind of series: Toxicity in BALB/c nu/nu mouse xenografted with human DMS53 cells assessed as change in hemoglobin level at 8 mg/kg, iv administered for 5 days a week measured after 21 days. The class given is organism-based, DMS-53. Further details: dose 8 mg/kg, route intravenous. To be noted: in vivo, 504 h. The procedure, abridged: as §2
For series [15], the system named is Mus musculus. Kind of series: Toxicity in BALB/c nu/nu mouse xenografted with human DMS53 cells assessed as vacuolation at 4 mg/kg, iv administered for 5 days a week measured after 21 days by hematoxylin and eosin staining method. Further details: dose 4 mg/kg, route intravenous. The class given is organism-based, DMS-53. Conditions: in vivo, 504 h. The procedure, abridged: as §3

The subject of series [16] is Mus musculus. Nature of the series: Toxicity in BALB/c nu/nu mouse xenografted with human DMS53 cells assessed as change in RBC count at 4 mg/kg, iv administered for 5 days a week measured after 21 days. To be noted: in vivo, 504 h. Also noted: dose 4 mg/kg, route intravenous. The class given is organism-based, DMS-53.
For series [17], the system named is Mus musculus. Kind of series: Toxicity in BALB/c nu/nu mouse xenografted with human DMS53 cells assessed as change in hemoglobin level at 20 mg/kg, po administered for 3 times a week measured after 20 days. Conditions: in vivo, 480 h. The class given is organism-based, DMS-53. Also noted: dose 20 mg/kg, route oral. The procedure, abridged:
(§5)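 Nude mice bearing DMS-53 xenografts gavaged 3 times/week for 20 days, vehicle 30% propylene glycol/saline, vehicle controls, n = 6-11 mice/condition. Sacrifice on day 20. Organ weights and hematological indices recorded. Spleen, kidney, liver, heart, lungs and brain examined histologically, hearts stained with Gomori Trichrome for fibrosis.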

For series [18], the system named is Mus musculus. Nature of the series: Toxicity in BALB/c nu/nu mouse xenografted with human DMS53 cells assessed as change in hematocrit level at 20 mg/kg, po administered for 3 times a week measured after 20 days. Further details: dose 20 mg/kg, route oral. To be noted: in vivo, 480 h. The class given is organism-based, DMS-53. The procedure, abridged: as §5

The test system of series [19] is Mus musculus. Nature of the series: Toxicity in BALB/c nu/nu mouse xenografted with human DMS53 cells assessed as change in lungs histology at 8 mg/kg, iv administered for 5 days a week measured after 21 days by hematoxylin and eosin staining method. The class given is organism-based, DMS-53. Further details: dose 8 mg/kg, route intravenous. To be noted: in vivo, 504 h. The procedure, abridged:
as §3

The test system of series [20] is Mus musculus. Nature of the series: Cardiotoxicity in BALB/c nu/nu mouse xenografted with human DMS53 cells at 8 mg/kg, iv administered for 5 days a week measured after 21 days. The class given is toxicity, organism-based, DMS-53. Conditions: in vivo, 504 h. Also noted: dose 8 mg/kg, route intravenous. The procedure, abridged: as §1
Series [21] concerns Mus musculus. Kind of series: Toxicity in BALB/c nu/nu mouse xenografted with human DMS53 cells assessed as hepatocellular necrosis at 8 mg/kg, iv administered for 5 days a week measured after 21 days by hematoxylin and eosin staining method. The class given is organism-based, DMS-53. Further details: dose 8 mg/kg, route intravenous. To be noted: in vivo, 504 h. The procedure, abridged: as §3

The test system of series [22] is Mus musculus. Kind of series: Toxicity in BALB/c nu/nu mouse xenografted with human DMS53 cells assessed as change in lungs histology at 4 mg/kg, iv administered for 5 days a week measured after 21 days by hematoxylin and eosin staining method. The class given is organism-based, DMS-53. Further details: dose 4 mg/kg, route intravenous. To be noted: in vivo, 504 h. The procedure, abridged:
as §2

Series [23] concerns Mus musculus. Nature of the series: Toxicity in BALB/c nu/nu mouse xenografted with human DMS53 cells assessed as change in spleen weight at 20 mg/kg, po administered for 3 times a week measured after 20 days. The class given is organism-based, DMS-53. Further details: dose 20 mg/kg, route oral. Conditions: in vivo, 480 h. The procedure, abridged:
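DMS-53 xenograft nude mice were gavaged 3 times/week in 30% propylene glycol/saline vehicle for 20 days and then sacrificed. Organ weights and histology of spleen, kidney, liver, heart, lungs and brain were compared with vehicle controls. n = 6-11 mice/condition.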

Series [24] concerns Mus musculus. Nature of the series: Toxicity in BALB/c nu/nu mouse xenografted with human DMS53 cells assessed as cardiac fibrosis at 8 mg/kg, iv administered for 5 days a week measured after 21 days by […]. The class given is organism-based, Heart, DMS-53. Further details: dose 8 mg/kg, route intravenous. Conditions: in vivo, 504 h. The procedure, abridged: as §1

Our source for the Activity values is ChEMBL document CHEMBL2203173 (J Med Chem, 2012).

For the molecule `CCN(C)C(=S)NN=C(c1ccccn1)c1ccccn1.Cl`, the Activity result in the series on Mus musculus [1] is “Non-toxic”; with Mus musculus [2], “Toxic”; in the series on Mus musculus [3], “Non-toxic”; with Mus musculus [4] it was “Non-toxic”; in the series on Mus musculus [5], “Non-toxic”; with Mus musculus [6], “Non-toxic”. For the same molecule, the Activity entry in the series on Mus musculus [7] is given as “Non-toxic”; in the series on Mus musculus [8], “Non-toxic”; in the series with Mus musculus [9], “Non-toxic”; with Mus musculus [10], “Toxic”.

Consider `CN(C(=S)NN=C(c1ccccn1)c1ccccn1)C1CCCCC1.Cl`, for which the Activity entry is “Toxic” with Mus musculus [11]; “Non-toxic” in the series with Mus musculus [12]; “Non-toxic” with Mus musculus [13]; “Toxic” in the series on Mus musculus [14]; “Non-toxic” in the series on Mus musculus [15]; “Non-toxic” in the series with Mus musculus [16]. Besides, the Activity result in the series with Mus musculus [17], in the series on Mus musculus [18], in the series on Mus musculus [19], with Mus musculus [20], with Mus musculus [21] and with Mus musculus [22] was “Non-toxic” in each case. Further, the Activity result with Mus musculus [23] and with Mus musculus [24] was “Non-toxic” in each case.
